Calls of active or inactive are those of the source. No cut-off for these calls is given here. Non-standard residues stand in square brackets, D forms with d. Residues, ends and D or L forms follow the SMILES beside them. pS = N[C@@H](COP(=O)(O)O)C(=O)O Where only a bound is given, the exact number is not on record here.

Usually Kd stands for a measure of binding affinity in units of concentration. A higher Kd goes with weaker binding. By IC50 is commonly meant the concentration at which inhibition is half-maximal. A high value points to weaker potency in that assay.

Assay [1] deals with T1, Breast cancer type 1 susceptibility protein (Homo sapiens, UniProt P38398). Put plainly: Binding affinity to BRCA1 by isothermal titration calorimetric assay. In outline:
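Direct ITC titration at 25°C. Protein dialyzed three times (2 h each) into 50mM KH2PO4 pH = 7.2; final dialysate used for reference cell and to dissolve peptides. Peptides (100 – 400 μM) in syringe, protein (10 – 20 μM) in cell; 3 μL first injection then 29 × 10 μL every 3 minutes, stirred at 307 rpm. Peptide-into-buffer dilution curves collected; Kd and ΔG, ΔH, ΔS derived.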
(In general: ITC needs no label: the signal is the heat of the interaction.)

Assay [2] has as its target T1, Breast cancer type 1 susceptibility protein. Kind of assay: Inhibition of BRCA1 by fluorescence polarization assay. The method, boiled down:
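Competitive fluorescence polarization assay. Peptides titrated into a mixture of BRCT protein (1000 nM) and fluorescently labeled tetrapeptide (100 nM). Polarization and fluorescence read on a plate reader. IC50 values obtained by non-linear least square fitting.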
Target sequence in this assay (P38398 whole entry): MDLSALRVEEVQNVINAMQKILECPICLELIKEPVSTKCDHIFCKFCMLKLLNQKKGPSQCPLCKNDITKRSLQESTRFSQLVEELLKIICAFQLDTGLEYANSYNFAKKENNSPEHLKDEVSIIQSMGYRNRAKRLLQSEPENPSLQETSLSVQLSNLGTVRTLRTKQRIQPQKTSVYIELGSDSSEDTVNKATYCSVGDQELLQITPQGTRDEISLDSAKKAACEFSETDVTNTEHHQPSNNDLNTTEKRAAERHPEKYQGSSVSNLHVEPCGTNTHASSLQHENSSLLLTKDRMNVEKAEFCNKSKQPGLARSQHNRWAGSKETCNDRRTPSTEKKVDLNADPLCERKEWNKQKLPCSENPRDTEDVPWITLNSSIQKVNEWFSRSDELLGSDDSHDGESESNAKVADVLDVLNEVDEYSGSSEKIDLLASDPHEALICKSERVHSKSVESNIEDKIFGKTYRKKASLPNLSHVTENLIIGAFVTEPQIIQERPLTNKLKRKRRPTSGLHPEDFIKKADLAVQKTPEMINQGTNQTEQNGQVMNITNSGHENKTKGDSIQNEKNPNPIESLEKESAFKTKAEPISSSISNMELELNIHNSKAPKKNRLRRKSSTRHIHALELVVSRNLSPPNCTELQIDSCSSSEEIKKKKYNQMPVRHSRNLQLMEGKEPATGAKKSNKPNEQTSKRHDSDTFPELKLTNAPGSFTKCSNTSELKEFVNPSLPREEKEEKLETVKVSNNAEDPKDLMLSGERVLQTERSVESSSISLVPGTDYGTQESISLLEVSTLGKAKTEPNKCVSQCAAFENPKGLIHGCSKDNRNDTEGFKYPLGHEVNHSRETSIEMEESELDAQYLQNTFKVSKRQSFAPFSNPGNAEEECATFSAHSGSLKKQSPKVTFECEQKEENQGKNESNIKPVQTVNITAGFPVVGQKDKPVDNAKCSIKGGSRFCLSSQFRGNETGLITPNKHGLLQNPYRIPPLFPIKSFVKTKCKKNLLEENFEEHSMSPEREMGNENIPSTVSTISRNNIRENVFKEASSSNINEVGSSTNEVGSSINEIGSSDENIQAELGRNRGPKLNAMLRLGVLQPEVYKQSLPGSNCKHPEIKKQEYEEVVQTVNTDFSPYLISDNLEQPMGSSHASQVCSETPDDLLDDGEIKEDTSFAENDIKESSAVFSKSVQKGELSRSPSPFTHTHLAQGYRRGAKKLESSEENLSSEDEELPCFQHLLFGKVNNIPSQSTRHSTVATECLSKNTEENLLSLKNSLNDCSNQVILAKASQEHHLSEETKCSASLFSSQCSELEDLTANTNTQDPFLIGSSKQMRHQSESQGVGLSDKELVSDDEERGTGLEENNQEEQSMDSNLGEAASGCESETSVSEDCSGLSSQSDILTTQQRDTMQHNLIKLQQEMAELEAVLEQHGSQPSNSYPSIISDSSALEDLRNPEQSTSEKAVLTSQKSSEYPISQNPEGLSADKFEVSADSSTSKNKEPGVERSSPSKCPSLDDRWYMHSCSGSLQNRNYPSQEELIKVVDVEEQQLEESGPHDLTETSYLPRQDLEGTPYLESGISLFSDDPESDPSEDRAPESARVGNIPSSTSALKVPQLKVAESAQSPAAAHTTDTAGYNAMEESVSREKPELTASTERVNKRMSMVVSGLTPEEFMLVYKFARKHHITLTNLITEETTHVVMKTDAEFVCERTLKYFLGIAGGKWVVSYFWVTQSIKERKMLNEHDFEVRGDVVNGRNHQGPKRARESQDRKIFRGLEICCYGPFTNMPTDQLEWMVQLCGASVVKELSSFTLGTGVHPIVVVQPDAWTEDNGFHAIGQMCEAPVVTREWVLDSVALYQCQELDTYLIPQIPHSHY

For `CC(=O)N[C@@H](CO)C(=O)N[C@@H](CCCNC(=N)N)C(=O)N[C@@H](CO)C(=O)N[C@H](C(=O)N[C@@H](COP(=O)(O)O)C(=O)N1CCC[C@H]1C(=O)N[C@H](C(=O)N[C@@H](Cc1ccccc1)C(=O)N[C@@H](CC(N)=O)C(=O)N[C@@H](CCCCN)C(N)=O)[C@@H](C)O)[C@@H](C)O`, the Kd in assay [1] is 440 nM. On to `CC[C@H](C)[C@H](N)C(=O)N[C@@H](CO)C(=O)N[C@@H](CCCNC(=N)N)C(=O)N[C@@H](CO)C(=O)N[C@H](C(=O)N[C@@H](COP(=O)(O)O)C(=O)N1CCC[C@H]1C(=O)N[C@H](C(=O)N[C@@H](Cc1ccccc1)C(=O)N[C@@H](CC(N)=O)C(=O)N[C@@H](CCCCN)C(=O)N[C@@H](CCC(N)=O)C(=O)N[C@H](C(=O)O)[C@@H](C)O)[C@@H](C)O)[C@@H](C)O`, for which the Kd in assay [1] amounted to 410 nM. The molecule `CC(=O)N[C@@H](CCC(=O)O)C(=O)N1CCC[C@H]1C(=O)N[C@H](C(=O)N[C@@H](Cc1ccccc1)C(N)=O)[C@@H](C)O` (Ac-EPTF-NH2) gave an IC50 in assay [2] greater than 250 µM.

With `CC(=O)N[C@@H](COP(=O)(O)O)C(=O)N1CCC[C@H]1C(=O)N[C@H](C(=O)N[C@@H](Cc1ccccc1)C(N)=O)[C@@H](C)O` (Ac-[pS]PTF-NH2), the outcome in assay [1] was Active.

For the molecule `CC(=O)N[C@@H](COP(=O)(O)O)C(=O)N1CCC[C@H]1C(=O)N[C@H](C(=O)N[C@@H](Cc1ccccc1)C(N)=O)C(C)C` (Ac-[pS]PVF-NH2), the result in assay [1] was Active. On to `CC(=O)N[C@@H](COP(=O)(O)O)C(=O)N1CCC[C@H]1C(=O)N[C@H](C(=O)N[C@@H](Cc1ccccc1)C(=O)O)C(C)C` (Ac-[pS]PVF-OH), for which the result in assay [1] was Active.

The values above are taken from ChEMBL document CHEMBL1781980, “Structure-activity relationship studies to probe the phosphoprotein binding site on the carboxy terminal domains of the breast cancer susceptibility gene 1” (J Med Chem, 2011).
